High-throughput results (PubChem)
INS-1E rescue: preserves ATP levels in cytokine-treated INS-1E cells. INS-1E cytokine-induced death, ATP luminescence, 48 h; normalised: neutral wells 0, positive control 100. 20,000 compounds, 0.1% hits. AID 488910. protection from cytokine-induced ATP loss, % at 10 µM;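 active = mean replicate protection from cytokine-induced ATP loss at least 50% and at least 75% of replicates each reaching 50%; inconclusive = meets only one of the two criteria, mean or replicate share; inactive = fails both the mean and replicate share criteria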
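Assay system: INS-1E rat cells / Quantity: 8000 cells per well / Medium: RPMI without phenol red, 5% FBS / Probe or stimulus: three-cytokine cocktail (IFN-γ, TNF-α, IL-1β) / Dosing: one compound concentration, pin transfer / Timing: 48 h co-treatment, 10 min post-lysis read / Technique: CellTiter-Glo luminescence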
A1 apoptosis 2: compounds inhibiting A1, read as caspase activation. 24,000 tested, under 10 active. AID 2465. MEF A1-2A-BIM cells, caspase-Glo luminescence, 3 h; percent of clofoctol response, DMSO zero. caspase activation, % (no concentration beside the values); in the data active = caspase activation above about 5.9%; inconclusive = no clear call, values can overlap the other calls; inactive = below about 2.2%
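Evaluation: Caspase-3/7 activity from luminescence increase | Assay system: A1-2A-BIM mouse embryonic fibroblasts | Quantity: 2500 MEF cells/well | Medium: RPMI-1640 plus 10% FBS | Detection: Caspase-Glo 3/7 luminescence, 1 h at room temperature | Dosing: 50 nL compound per well, pinned | Timing: Cells settled overnight, compound exposure 3 h at 37 °C, 5% CO2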
T cruzi intra: inhibitors of intracellular Trypanosoma cruzi; intracellular Trypanosoma cruzi in host cells, plate reader; 22,000 compounds, 4.9% hits; activity score (inhibition), % at 5.01 µM; in the data active = activity score above about 55%; inconclusive = no clear call, values can overlap the other calls;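 note: parasites and compound incubated about four days before reading; 0% = median of neutral control wells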
Starred values were filed as active, the others as inactive; ? = inconclusive; . = no result given. Many of the other results were omitted from the sample, so hits are more common in it than they were.

SMILES	INS-1E rescue	A1 apoptosis 2	T cruzi intra
COc1ccc(CN(C)C[C@@H]2Oc3ccc(NS(=O)(=O)c4ccccc4)cc3CC(=O)N([C@@H](C)CO)C[C@@H]2C)cc1	4	.	17
O=C(CCCCCCC(=O)N/N=C\c1ccc(O)c2ccccc12)NO	151*	0	14
CCOc1cccc(/C=N/NC(=O)CCCCC(=O)NO)c1OCC	81*	-1	-7
C[C@@H]1CN([C@H](C)CO)C(=O)c2cccc(NC(=O)NC3CCCCC3)c2O[C@H]1CN(C)Cc1ccc(-c2ccccc2)cc1	-7	.	34
CCCN(C)C[C@@H]1OCCCC[C@H](C)Oc2ccc(NC(=O)C3CCCCC3)cc2C(=O)N([C@H](C)CO)C[C@@H]1C	.	-1	.
C[C@H]1CN([C@@H](C)CO)C(=O)Cc2cc(NC(=O)Nc3ccc(C(F)(F)F)cc3)ccc2O[C@@H]1CN(C)Cc1ccc(C(=O)O)cc1	5	.	-27
O=C1N(CCS(=O)(=O)c2ccccc2)Cc2ccccc2[C@@H]2OC(c3ccc(OCCCO)cc3)=N[C@]12Cc1ccccc1	.	-1	.
C=C(C)[C@@H]1CC=C(/C=N/NC(=O)CCCCCCC(=O)O)CC1	10	1	-14
CCOc1cc(/C=N/NC(=O)c2cccc(C(=O)NO)c2)ccc1O	-2	.	-1
Cc1ccc(S(=O)(=O)Nc2ccc3c(c2)CC(=O)N([C@@H](C)CO)C[C@@H](C)[C@@H](CN(C)Cc2ccc(C(=O)Nc4ccccc4N)cc2)O3)cc1	0	-1	63*
C[C@H](CO)N1C[C@H](C)[C@H](CN(C)C(=O)Nc2cccc3ccccc23)Oc2ncc(C#CC(C)(C)O)cc2C1=O	.	.	-9
C[C@H]1CN([C@@H](C)CO)C(=O)Cc2cc(NS(=O)(=O)c3ccccc3)ccc2O[C@@H]1CN(C)Cc1ccc(-c2ccccc2)cc1	-14	.	75*
C[C@@H]1CN([C@@H](C)CO)C(=O)c2cccc(NC(=O)Nc3ccc(C(F)(F)F)cc3)c2O[C@@H]1CN(C)Cc1ccc(Cl)c(Cl)c1	-31	0	79*
C[C@@H]1CN([C@H](C)CO)C(=O)Cc2cc(N(C)C)ccc2O[C@H]1CN(C)Cc1ccc2c(c1)OCO2	-8	2	69*
C[C@H]1CN([C@@H](C)CO)C(=O)Cc2cc(NS(=O)(=O)c3ccccc3)ccc2O[C@H]1CN(C)Cc1ccc(-c2ccccc2)cc1	2	.	3
C[C@H]1CN([C@@H](C)CO)C(=O)c2cc(NC(=O)Nc3cccc4ccccc34)ccc2O[C@@H]1CN(C)Cc1ccc(Cl)c(Cl)c1	-35	0	65*
C[C@]12CCC3C4(C=CC5(C=C4C(=O)c4cc6ccccc6s4)C[C@@H](O)CC[C@]35C)C1CC[C@@]2(O)CN1CCC(n2c(=O)[nH]c3ccccc32)CC1 (stereo not given in full)	.	-1	.
CC(C)(C)NC(=O)C(COCc1ccccc1)OC(=O)c1ccccc1 (stereo not given)	.	0	.
C[C@H]1CN([C@@H](C)CO)C(=O)Cc2cc(NC(=O)Nc3ccc(C(F)(F)F)cc3)ccc2O[C@H]1CN(C)S(=O)(=O)c1ccc(Cl)cc1	-23	2	52
COc1ccc(NC(=O)N(C)C[C@H]2OCCCC[C@@H](C)Oc3ccc(NC(=O)Nc4ccc(F)cc4)cc3C(=O)N([C@@H](C)CO)C[C@H]2C)cc1	.	1	.
C[C@H]1CN([C@@H](C)CO)C(=O)Cc2cc(NC(=O)Cc3cn(C)c4ccccc34)ccc2O[C@H]1CN(C)Cc1ccc(C(=O)Nc2ccccc2N)cc1	12	.	66*
C[C@@H]1CN([C@@H](C)CO)C(=O)c2cccc(NC(=O)NC3CCCCC3)c2O[C@H]1CN(C)Cc1ccc(Cl)c(Cl)c1	-5	.	62*
COc1cc(/C=N/NC(=O)c2ccccn2)c(Br)cc1O	3	-9	-9
Cc1ccc(S(=O)(=O)N(C)C[C@@H]2OCCCC[C@H](C)Oc3ccc(NC(=O)c4ccccc4)cc3C(=O)N([C@H](C)CO)C[C@H]2C)cc1	.	1	.
C[C@@H]1CN([C@@H](C)CO)C(=O)Cc2cc(NS(=O)(=O)c3cccs3)ccc2O[C@H]1CN(C)S(=O)(=O)c1ccc(Cl)cc1	.	0	.
SMILES	INS-1E rescue	A1 apoptosis 2	T cruzi intra
O=C(CCCCCC(=O)Nc1ccccc1O)N/N=C/c1cccnc1	.	3	.
CC(C)NC(=O)N(C)C[C@H]1Oc2c(NC(=O)C3CCOCC3)cccc2C(=O)N([C@@H](C)CO)C[C@@H]1C	3	1	-20
Cc1cccc(CN(C)C[C@@H]2Oc3ncc(-c4cc5ccccc5o4)cc3C(=O)N([C@H](C)CO)C[C@@H]2C)c1	.	0	70*
C[C@H](CO)N1C[C@H](C)[C@@H](CN(C)S(=O)(=O)c2ccc(Cl)cc2)Oc2c(NC(=O)Nc3ccc(C(F)(F)F)cc3)cccc2C1=O	-29	-1	33
C[C@H]1CN([C@@H](C)CO)C(=O)c2cccc(NC(=O)c3nc4ccccc4s3)c2O[C@H]1CN(C)S(=O)(=O)c1cccs1	-11	0	37
C[C@@H]1CN([C@H](C)CO)C(=O)Cc2cc(NC(=O)Nc3ccc(F)cc3)ccc2O[C@@H]1CN(C)Cc1ccc(Oc2ccccc2)cc1	-53	0	71*
O=C(CCCCC(=O)N/N=C/c1ccc(Br)o1)NO	.	-1	.
C[C@@H]1CN([C@@H](C)CO)C(=O)Cc2cc(N(C)C)ccc2O[C@@H]1CN(C)Cc1ccc(Cl)c(Cl)c1	-17	-1	43
C[C@@H]1CCCCO[C@H](CN(C)C(=O)Nc2ccc(C(F)(F)F)cc2)[C@@H](C)CN([C@H](C)CO)C(=O)c2cc(NS(=O)(=O)c3cccs3)ccc2O1	0	.	.
COc1ccc(CN(C)C[C@H]2OCCCC[C@@H](C)Oc3ccc(NC(=O)Nc4cccc5ccccc45)cc3C(=O)N([C@H](C)CO)C[C@H]2C)cc1	.	-1	.
C[C@H]1CN([C@@H](C)CO)C(=O)c2cccc(NC(=O)c3ccncc3)c2O[C@H]1CN(C)Cc1ccccc1	3	.	81*
C[C@H](CO)N1C[C@H](C)[C@@H](CN(C)Cc2ccccc2)Oc2c(NC(=O)c3ccc(-c4nccs4)cc3)cccc2C1=O	-9	.	53
C[C@H](CO)N1C[C@H](C)[C@@H](CN(C)C(=O)Nc2ccc(C(F)(F)F)cc2)Oc2c(NC(=O)c3ccncc3)cccc2C1=O	11	0	15
O=C(O)CCCCCCC(=O)N/N=C/c1cccc(Br)c1	14	1	-5
Cc1ccc(S(=O)(=O)Nc2ccc3c(c2)C(=O)N([C@@H](C)CO)C[C@H](C)[C@@H](CN(C)Cc2ccc(-c4ccccc4)cc2)O3)cc1	-5	0	78*
Cc1ccc(S(=O)(=O)N(C)C[C@H]2Oc3c(NC(=O)Nc4ccc(C(F)(F)F)cc4)cccc3C(=O)N([C@H](C)CO)C[C@H]2C)cc1	-36	.	38
C[C@@H]1CN([C@@H](C)CO)C(=O)Cc2cc(NC(=O)CCCCCC(=O)Nc3ccccc3N)ccc2O[C@H]1CN(C)C	.	-1	.
